Experimental data taken from ChEMBL document CHEMBL3233000, “Cytotoxic ent-kaurane diterpenoids from Isodon wikstroemioides” (J Nat Prod, 2014).

Experiments:
Type in all cases: functional, cell-based
HL-60 = test: Cytotoxicity against human HL60 cells assessed as growth inhibition after 48 hrs by MTS assay; conditions: HL-60, 48 h
Outline: (§1)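 Cell lines from ATCC, grown in RPMI-1640 or DMEM with 10% FBS at 37 °C, 5% CO2. Cells seeded, incubated 12 h at 37 °C, then screened at 40 μM for 48 h with MTS read-out. Where growth inhibition reached 50%, retested at 0.064, 0.32, 1.6, 8 and 40 μM in triplicate. Cisplatin and paclitaxel were positive controls. IC50 by Reed and Muench method.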

SMMC-7721 = test: Cytotoxicity against human SMMC7721 cells assessed as growth inhibition after 48 hrs by MTS assay; conditions: SMMC-7721, 48 h; outline: as §1
A549 = test: Cytotoxicity against human A549 cells assessed as growth inhibition after 48 hrs by MTS assay; conditions: A549, 48 h; outline: as §1
MCF7 = test: Cytotoxicity against human MCF7 cells assessed as growth inhibition after 48 hrs by MTS assay; conditions: MCF7, 48 h; outline: as §1
SW480 = test: Cytotoxicity against human SW480 cells assessed as growth inhibition after 48 hrs by MTS assay; conditions: SW480, 48 h; outline: as §1
RAW264.7 = test: Inhibition of nitric oxide production in LPS-stimulated mouse RAW264.7 cells after 18 hrs by griess reagent based plate reader analysis; conditions: RAW264.7, 18 h
Outline: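 RAW264.7 macrophages seeded at 2 × 10^5 cells/well. Treated with serial dilutions (top concentration 25 μM), then stimulated with LPS 1 μg/mL for 18 h. Supernatant NO measured with Griess reagents, absorbance 550 nm. MG-132 was the positive control. Viability was checked in parallel by MTT (595 nm) to exclude cytotoxic interference.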

Row | SMILES | IC50 (HL-60) [µM] | IC50 (SMMC-7721) [µM] | IC50 (A549) [µM] | IC50 (MCF7) [µM] | IC50 (SW480) [µM] | IC50 (RAW264.7) [µM]
1 | C=C1C(=O)[C@]23C[C@H]1CC[C@H]2[C@]1(CO)CCC[C@](C)(CO)[C@H]1C[C@H]3O | > 10 | 7.1 | > 10 | 7.3 | 4 | 2.8
2 | C=C1C(=O)[C@]23[C@H](O)[C@H]1[C@@H](O)[C@H](O)[C@H]2[C@]1(C)CCCC(C)(C)[C@H]1C[C@H]3OC(C)=O | 8.8 | 5.8 | > 10 | > 10 | 4.7 | 7.2
3 | C=C1C(=O)[C@@]23CC[C@@H]4[C@@](C)(CO)CCC[C@@]4(C)[C@@H]2C[C@H](O)[C@@H]1[C@H]3O | 8.8 | 4 | > 10 | > 10 | 4 | 4.8
4 | C=C1C(=O)[C@@]23[C@H](O)C[C@@H]4[C@@](C)(CO)[C@@H](O)CC[C@@]4(C)[C@@H]2CC(=O)[C@@H]1[C@H]3O | > 10 | > 10 | > 10 | > 10 | > 10 | –
5 | C=C1[C@@H]2C[C@H](OC(C)=O)[C@H]3[C@]4(C)[C@@H](OC(C)=O)C[C@H](O)C(C)(C)[C@H]4C(=O)[C@H](OC(C)=O)[C@]3(C2)[C@@H]1O [ADENANTHIN J] | > 10 | > 10 | > 10 | > 10 | > 10 | –
6 | C=C1[C@@H]2C[C@H](OC(C)=O)[C@H]3[C@]4(C)[C@@H](OC(C)=O)C[C@H](O)C(C)(C)[C@H]4C(=O)[C@H](O)[C@]3(C2)[C@@H]1OC(C)=O [ADENANTHIN K] | > 10 | > 10 | > 10 | > 10 | > 10 | –
7 | C=C1C(=O)[C@]23C[C@H]1C[C@H](OC(C)=O)[C@H]2[C@]1(C)[C@@H](OC(C)=O)C[C@H](O)C(C)(C)[C@H]1C(=O)[C@@H]3OC(C)=O [ADENANTHIN] | 3.6 | 4 | 3.3 | 2.8 | 2 | 3.3
8 | C=C1C(=O)[C@@]23[C@H](O)C[C@@H]4[C@@](C)(COC(C)=O)CCC[C@@]4(C)[C@@H]2C[C@H](O)[C@@H]1[C@H]3O [ALBOPILOSIN A] | 2 | 1.4 | 3.2 | 1.7 | 0.9 | 1.9
9 | C=C1[C@H]2[C@@H](O)[C@@]3([C@H](O)C[C@@H]4[C@@](C)(CO)CCC[C@@]4(C)[C@@H]3C[C@@H]2O)[C@@H]1OC(C)=O [ALBOPILOSIN B] | > 10 | > 10 | > 10 | > 10 | > 10 | –
10 | C=C1C(=O)[C@@]23[C@H](O)C[C@@H]4[C@@](C)(CO)CCC[C@@]4(C)[C@@H]2CC[C@@H]1[C@H]3O [EXCISANIN C] | 3 | 2.7 | 2.1 | 1.6 | 1.3 | 1
11 | C=C1C(=O)[C@@]23[C@H](O)C[C@@H]4C(C)(C)CCC[C@@]4(C)[C@@H]2C[C@H](O)[C@@H]1[C@H]3O [ISOSCOPARIN L] | 0.5 | 1.2 | 0.8 | 0.4 | 0.6 | 0.8
12 | C=C1C(=O)[C@@]23[C@H](O)C[C@H]4[C@@](C)(CCC[C@]4(C)C=O)[C@@H]2C[C@H](O)[C@@H]1[C@H]3O [MACROCALYXIN C] | 3.7 | 4 | > 10 | 3.7 | 2.1 | 2.7
13 | C=C1[C@@H]2C[C@H](OC(C)=O)[C@H]3[C@]4(C)[C@@H](OC(C)=O)C[C@H](O)C(C)(C)[C@H]4C(=O)[C@H](O)[C@]3(C2)[C@@H]1O [NERVONIN E] | > 10 | > 10 | > 10 | > 10 | > 10 | –
14 | C=C1[C@@H]2C[C@H](O)[C@H]3[C@]4(C)[C@@H](OC(C)=O)C[C@H](O)C(C)(C)[C@H]4[C@@H](OC(C)=O)[C@H](OC(C)=O)[C@]3(C2)[C@@H]1O [NERVONIN G] | > 10 | > 10 | > 10 | > 10 | > 10 | –
15 | CC(=O)O[C@H]1C(=O)[C@@]2(C)[C@H]([C@H](OC(=O)c3ccccc3)[C@]3(O)C[C@H](OC(=O)[C@H](O)[C@@H](NC(=O)c4ccccc4)c4ccccc4)C(C)=C1C3(C)C)[C@]1(OC(C)=O)CO[C@@H]1C[C@@H]2O [PACLITAXEL] | < 0.008 | < 0.008 | < 0.008 | < 0.008 | < 0.008 | –
16 | C=C1C(=O)[C@@]23[C@H](O)C[C@@H]4[C@@](C)(CO)CCC[C@@]4(C)[C@@H]2[C@@H](O)C[C@@H]1[C@H]3O [RABDOKUNMIN D] | > 10 | > 10 | > 10 | > 10 | > 10 | –
